The values that follow come from ChEMBL document CHEMBL1156742, “Fluorinated rhodacyanine (SJL-01) possessing high efficacy for visceral leishmaniasis (VL)” (J Med Chem, 2010).

The IC50 is the point on the concentration scale where inhibition reaches its midpoint. The term inhibition in vivo denotes the relative decrease from the control value, in per cent. Low readings indicate a response near the control, high ones a response far below the control. As usually defined, the inhibition is the share of the control response that was lost under treatment. A higher inhibition goes with a strong effect.

One data set deals with L6. Briefly: Cytotoxicity against rat L6 cells after 72 hrs by Alamar blue assay. Format: cell-based. In outline: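 L-6 myoblasts were grown in RPMI 1640 with L-glutamine and 10% FBS at 37 °C, 5% CO2, seeded at 4×10^4 cells/well. After 24 h they were given serial drug dilutions for 72 h. Alamar blue was added for 2 h, and fluorescence read at ex 536/em 588 nm to give IC50.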
On the technique in general: Resazurin is reduced to fluorescent resorufin, in cell work by metabolically active cells.

Data set [1] concerns Leishmania donovani. The experiment in a line: Antileishmanial activity against Leishmania donovani MHOM/ET/67/L82 amastigotes infected in syrian golden hamster spleen after 72 hrs. Format: functional, organism-based. In outline:
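Hamster-maintained spleen amastigotes were grown axenically at 37 °C, 5% CO2 in Cunningham SM medium, pH 5.4, with 10% FBS. 10^5 amastigotes per well were exposed to serial drug dilutions for 72 h. Alamar blue (resazurin) was added for 2 h more, and fluorescence read at ex 536/em 588 nm. IC50 was taken from the sigmoidal inhibition curve versus control.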

Data set [2] is described as follows: Selectivity ratio of IC50 for rat L6 cells to IC50 for Leishmania donovani MHOM/ET/67/L82. Format: ADME, cell-based. The settings on record: for selectivity ratio: L6 cells, read-out: Ratio IC50; for Ratio IC50: l6. The procedure, abridged:
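Ratio of the L-6 cytotoxicity IC50 to the IC50 against axenic L. donovani amastigotes.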

In data set [3] the test system is Leishmania donovani. The experiment in a line: Antileishmanial activity against Leishmania donovani MHOM/ET/67/HU3 infected in BALB/c mouse at 50 mg/kg, ip for 5 days from day 7 postinfection measured after 14 days by Giemsa staining. The settings on record: MHOM/ET/67/HU3, ip, route intraperitoneal. Format: functional. In outline: (§1)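 Female SPF BALB/c mice (6-8 weeks, ~20 g) infected iv via tail vein on day 0 with 1.5×10^7 hamster-spleen-derived amastigotes. Groups of five mice were treated once daily starting day 7. On day 14 the livers were weighed and Giemsa-stained smears prepared. Amastigotes were counted per 500 liver cells and expressed as amastigotes per liver cell × mg liver. % inhibition was calculated versus untreated mice.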

Data set [4] deals with Leishmania donovani. The experiment in a line: Antileishmanial activity against Leishmania donovani MHOM/ET/67/HU3 infected in BALB/c mouse at 4.1 mg/kg, iv for 5 days from day 7 postinfection measured after 14 days by Giemsa staining. Format: functional. In outline: as §1
Data set [5] has as its system Leishmania donovani. The experiment in a line: Antileishmanial activity against Leishmania donovani MHOM/ET/67/L82 infected in NMRI mouse macrophage assessed as reduction in parasite burden after 4 days by Giemsa staining. The settings on record: MHOM/ET/67/L82, 4 days.
Data set [6] concerns Leishmania donovani. The experiment in a line: Antileishmanial activity against Leishmania donovani MHOM/ET/67/HU3 infected in BALB/c mouse at 1.3 mg/kg, iv for 5 days from day 7 postinfection measured after 14 days by Giemsa staining. Format: functional. The procedure, abridged: as §1
The test system of data set [7] is Leishmania donovani. The experiment in a line: Antileishmanial activity against Leishmania donovani MHOM/ET/67/HU3 infected in BALB/c mouse at 12.5 mg/kg, iv for 5 days from day 7 postinfection measured after 14 days by Giemsa staining. Format: functional. The procedure, abridged: as §1
The test system of data set [8] is Leishmania donovani. Briefly: Antileishmanial activity against Leishmania donovani MHOM/ET/67/HU3 infected in BALB/c mouse at 0.2 mg/kg, iv for 5 days from day 7 postinfection measured after 14 days by Giemsa staining. Format: functional. In outline: as §1
Data set [9] deals with Leishmania donovani. Briefly: Antileishmanial activity against Leishmania donovani MHOM/ET/67/HU3 infected in BALB/c mouse at 1.5 mg/kg, iv for 3 days from day 7 postinfection measured after 14 days by Giemsa staining. Format: functional. The procedure, abridged: as §1
Data set [10] concerns Leishmania donovani. Briefly: Antileishmanial activity against Leishmania donovani MHOM/ET/67/HU3 infected in BALB/c mouse at 0.5 mg/kg, iv for 3 days from day 7 postinfection measured after 14 days by Giemsa staining. Format: functional. In outline: as §1
In data set [11] the test system is Leishmania donovani. Briefly: Antileishmanial activity against Leishmania donovani MHOM/ET/67/HU3 infected in BALB/c mouse at 50 mg/kg, po for 5 days from day 7 postinfection measured after 14 days by Giemsa staining. Format: functional. In outline: as §1
The subject of data set [12] is Leishmania donovani. Briefly: Antileishmanial activity against Leishmania donovani MHOM/ET/67/HU3 infected in BALB/c mouse at 2 mg/kg, iv for 5 days from day 7 postinfection measured after 14 days by Giemsa staining. Format: functional. The procedure, abridged:
as §1

Data set [13] has as its system Leishmania donovani. The experiment in a line: Antileishmanial activity against Leishmania donovani MHOM/ET/67/HU3 infected in BALB/c mouse at 15 mg/kg, sc for 5 days from day 7 postinfection measured after 14 days by Giemsa staining. Format: functional, organism-based. Also noted: dose 15 mg/kg. The procedure, abridged: as §1
The mark [14] stands for this setting: Leishmania donovani, MHOM/ET/67/L82, Spleen, 72 h.

As to `CCn1c(=O)/c(=C/C=c2\nc3c(o2)=CC=CN3C)s/c1=C\c1sc2ccccc2[n+]1C`, the IC50 came out at 27200 nM in the data set with L6 (Rattus norvegicus, L6, 72 h) and 677 nM in the data set with Leishmania donovani [1] (setting [14]). Further, in data set [2], the selectivity ratio came out at 40.
For `CCn1c(=O)/c(=C/C=C2\Sc3ccccc3N2C)s/c1=C\c1sc2ccc(F)cc2[n+]1C.[Cl-]`, the results for the IC50 in the data set on L6 (l6), in the data set with Leishmania donovani [5] and in the data set with Leishmania donovani [1] were above 174000 nM, 353 nM and 11 nM, respectively. Moreover, the inhibition in vivo at 50 mg/kg with Leishmania donovani [3] worked out at 31.4%. Besides, 4.1 mg/kg produced 97.2% inhibition in vivo with Leishmania donovani [4]. The molecule further registered an inhibition in vivo at 1.3 mg/kg in the data set on Leishmania donovani [6] of 94.9%. The “Ratio IC50” value in data set [2] is given as above 15000. In addition, the inhibition in vivo at 12.5 mg/kg in the data set with Leishmania donovani [7] was determined as 95.4%. For the same molecule, at 0.2 mg/kg the inhibition in vivo in the data set on Leishmania donovani [8] was 16.1%.
With `CCN1C(=O)/C(=C/C=C2\Sc3ccccc3N2C)S/C1=N\c1sc2ccc(Cl)cc2[n+]1C`, the IC50 was 21200 nM with L6 (Rattus norvegicus, L6, 72 h); 80 nM with Leishmania donovani [5]; 28 nM with Leishmania donovani [1] (setting [14]). The inhibition in vivo at 50 mg/kg in the data set with Leishmania donovani [3] amounted to 18.2%. In addition, in data set [2], the selectivity ratio stood at 757.
`C[C@@H]1[C@H](O)[C@@H](C)/C=C/C=C/C=C/C=C/C=C/C=C/C=C/[C@H](O[C@@H]2O[C@H](C)[C@@H](O)[C@H](N)[C@@H]2O)C[C@@H]2O[C@](O)(C[C@@H](O)C[C@@H](O)[C@H](O)CC[C@@H](O)C[C@@H](O)CC(=O)O[C@H]1C)C[C@H](O)[C@H]2C(=O)O` [AMPHOTERICIN B] showed an inhibition in vivo at 1.5 mg/kg in the data set with Leishmania donovani [9] of 95.5%. In the data set with Leishmania donovani [10], this molecule gave an inhibition in vivo at 0.5 mg/kg of 78.6%.
Consider `CCn1c(=O)/c(=C/N=c2\scc(C)n2C)s/c1=C\c1sc2ccc(F)cc2[n+]1C`, for which the IC50 amounted to 16500 nM in the data set on L6 (Rattus norvegicus, L6, 72 h) and 182 nM with Leishmania donovani [1] (setting [14]). For the same molecule, the selectivity ratio in data set [2] was found to be 91.
Regarding `CCn1c(=O)/c(=C/C=C2\Sc3ccccc3N2C)s/c1=C\c1sc2ccc(F)cc2[n+]1C.CS(=O)(=O)[O-]`, the half-maximal inhibitory concentration (IC50) in the data set on L6 (l6) amounted to 84500 nM; in the data set on Leishmania donovani [1] it was 20 nM. The “Ratio IC50” value in data set [2] was 4225. Moreover, at 50 mg/kg the inhibition in vivo with Leishmania donovani [11] was 28%. This molecule also gave an inhibition in vivo at 2 mg/kg in the data set on Leishmania donovani [12] of 46.4%.
As for `CCn1c(=O)/c(=C/C=c2\nc3c(o2)=CC=CN3C)s/c1=C\c1sc2ccc(F)cc2[n+]1C`, the IC50 with L6 (Rattus norvegicus, L6, 72 h) is 28500 nM; in the data set on Leishmania donovani [1] (setting [14]), 1040 nM. The selectivity ratio in data set [2] stood at 27.
For `CCn1c(=O)/c(=C/N=c2n(C)c3ccccc3n2C)s/c1=C\c1sc2ccc(F)cc2[n+]1C`, the 50% inhibitory concentration (IC50) in the data set with L6 (Rattus norvegicus, L6, 72 h) was found to be 80900 nM; in the data set on Leishmania donovani [1] (setting [14]) it was 129 nM. Besides, in data set [2], the selectivity ratio was 627.
In the case of `CCn1c(=O)/c(=C/N=c2\ccccn2C)s/c1=C\c1sc2ccc(F)cc2[n+]1C`, the IC50 with L6 (Rattus norvegicus, L6, 72 h) was 31700 nM; in the data set with Leishmania donovani [1] (setting [14]), 2020 nM. For the same molecule, in [2], the selectivity ratio was 16.
With `CCn1c(=O)/c(=C2\Sc3ccccc3N2C)s/c1=C\c1cccc[n+]1CC`, the IC50 in the data set with L6 (Rattus norvegicus, L6, 72 h) amounted to 115000 nM; with Leishmania donovani [1] (setting [14]) it was 255 nM. Besides, the selectivity ratio in data set [2] turned out to be 450.
Regarding `CCN1C(=O)/C(=C/C=C2\Sc3ccccc3N2C)S/C1=N\c1sc2ccccc2[n+]1C`, the concentration for half-maximal inhibition (IC50) came to 156000 nM with L6 (Rattus norvegicus, L6, 72 h); 4690 nM in the data set with Leishmania donovani [5]; 52 nM with Leishmania donovani [1] (setting [14]). The selectivity ratio in data set [2] stood at 2990.
For `CCn1c(=O)/c(=C/C=C2\Sc3ccccc3N2C)s/c1=C\c1sc2ccc(F)cc2[n+]1C.O=C([O-])/C=C\C(=O)O`, the IC50 in the data set on L6 (l6) turned out to be 71700 nM; in the data set on Leishmania donovani [1], 25 nM. In [2], the “Ratio IC50” value is on record as 2870.
`CCCCN1C=CC=c2o/c(=C/C=c3\s/c(=C\c4sc5ccccc5[n+]4CC)n(CCC)c3=O)nc21`: the IC50 with L6 (Rattus norvegicus, L6, 72 h) came out at 2070 nM; in the data set with Leishmania donovani [1] (setting [14]), 21 nM. Moreover, the selectivity ratio in data set [2] worked out at 99.
In the case of `CN1/C(=C/C=c2\s/c(=C\c3sc4ccc(F)cc4[n+]3C)n(CCO)c2=O)Sc2ccccc21`, the IC50 with L6 (Rattus norvegicus, L6, 72 h) is above 169000 nM; in the data set with Leishmania donovani [1] (setting [14]), 11600 nM. Further, the selectivity ratio in [2] was above 15.
“D-gluconic acid, 2,4:2',4'-O-[oxybis-oxidostibylidyne]bis-, trisodium salt, nonahydrate” registered an inhibition in the data set on Leishmania donovani [13] of 62%.
With `CCCCCCCCCCCCCCCCOP(=O)([O-])OCC[N+](C)(C)C` [MILTEFOSINE], the results for the IC50 with Leishmania donovani [5] and with Leishmania donovani [1] (setting [14]) were 811 nM and 430 nM, respectively.
As to `CCn1c(=O)/c(=C/N=c2\sc(C)cn2C)s/c1=C\c1sc2ccc(F)cc2[n+]1C`, the IC50 with L6 (Rattus norvegicus, L6, 72 h) turned out to be 10400 nM; in the data set on Leishmania donovani [1] (setting [14]), 118 nM. In addition, the selectivity ratio in data set [2] came out at 88.
On to `CCn1c(=O)/c(=C/C=C2\Sc3ccccc3N2C)s/c1=C\c1sc2ccccc2[n+]1C`, for which the IC50 with L6 (Rattus norvegicus, L6, 72 h) turned out to be 7980 nM; with Leishmania donovani [1] (setting [14]) it was 106 nM. For the same molecule, in [2], the selectivity ratio stood at 75.
With `CCCN1C=CC=c2o/c(=C/C=c3\s/c(=C\c4sc5ccccc5[n+]4C)n(CC)c3=O)nc21`, the IC50 in the data set on L6 (Rattus norvegicus, L6, 72 h) came to 1440 nM; in the data set with Leishmania donovani [1] (setting [14]), 690 nM. Besides, the selectivity ratio in data set [2] is 2.
